Sampled rows, rich in hits. Any-hit rate of the full collection: about 1.8%.
FXIa inh = factor XIa (human) inhibition | P03951 | purified FXIa, Boc-Glu-Ala-Arg-AMC fluorogenic substrate | inhibition, % at 5 µM | actives 0.14% (n = 220,000) | AID 798;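 active = inhibition of at least 40%; inactive = inhibition below 40%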;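 also: fluorescence of freed AMC excited at 355 nm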
Platelet DG rel = modulates dense granule release in human platelets; human platelet-rich plasma, SFLLRN dense granule ATP release, luminescence; inhibition, %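 (compounds screened at 7.5 µM in platelet-rich plasma)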; actives 0.22% (n = 300,000); AID 1663;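 active = mean replicate score, as percent of positive control, at or above 50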
FXIIa inh = blocks human coagulation factor XIIa protease activity; inhibition, % at 5 µM; purified FXIIa, Boc-QGR-AMC fluorogenic substrate, 2 h; P00748; actives 0.3% (n = 220,000); in the data active = inhibition above about 40%
Thrombin inh = inhibitors of human thrombin. alpha-thrombin, Boc-VPR-AMC fluorogenic substrate cleavage. inhibition, % at 5 µM. actives 0.26% (n = 220,000). AID 1046;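 active = inhibition at or above 40%; inactive = inhibition below 40%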
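System: human alpha-thrombin protein; Compound dosing: one concentration per compound, 5 µM, with 0.2% DMSO; Timing: reaction at room temperature; Technique: AMC fluorescence, 355/460 nm; Controls: enzyme without compound as high, wells lacking enzyme as low.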
Wee1 degr inh = blocks degradation of human Wee1 kinase. HeLa Luc-Wee1K328M stability, luciferase luminescence; 100% = proteasome inhibitor MG132 effect. P30291. actives 1.2% (n = 220,000). reporter increase, % at 5 µM;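 active = activation above the mean of all tested compounds plus 3 SD, set per screening run, cut at about 8.8% in these data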;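 also: cells exposed to compound for 20 h before luminescence read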
KLK5 inh = inhibitors of human kallikrein 5. AID 873. actives 0.59% (n = 210,000). Q9Y337. recombinant hK5, fluorogenic AMC substrate cleavage. inhibition, % at 5 µM;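 active = inhibition of 40% or more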
Target sequence (Q9Y337 67-293 limits assumed): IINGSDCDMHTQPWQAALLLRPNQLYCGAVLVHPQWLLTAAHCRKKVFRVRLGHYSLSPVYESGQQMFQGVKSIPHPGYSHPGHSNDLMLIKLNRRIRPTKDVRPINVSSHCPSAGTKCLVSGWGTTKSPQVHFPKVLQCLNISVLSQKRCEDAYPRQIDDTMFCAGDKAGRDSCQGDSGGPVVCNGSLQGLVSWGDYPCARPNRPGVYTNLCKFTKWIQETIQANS
Wee1 stab conf = confirmation of human Wee1 degradation inhibitors. activation, % at 5 µM. HeLa Luc-Wee1K328M degradation, luminescence; vehicle 0%, proteasome-blocked wells 100%. shares compounds with Wee1 degr inh. actives 4% (n = 1,100). AID 1410; in the data active = activation above about 8.9%
Of the large screens only hits and unclear results are named; the others gave an inactive call (follow-up assays come after a bar, where shown).

COc1cc(OC)c2c(=O)cc(-c3cccnc3)oc2c1	Wee1 degr inh 14 | Wee1 stab conf inactive
O=C(CCc1ccc(S(=O)(=O)N2CCCCC2)cc1)c1nnc(-c2ccccc2)o1	none
CCC(=O)n1nc(-c2ccc(OC)cc2)nc1SC	none
COc1cccc(/C=N/NC(=O)CN(C2=NS(=O)(=O)c3ccccc32)c2ccccc2)c1	Wee1 degr inh 12 | Wee1 stab conf inactive
O=C(N=C1SCC(=O)N1c1ccccc1Cl)c1ccco1	Wee1 degr inh 13.9 | Wee1 stab conf inactive
Cc1ccc(CN2CCN(Cc3cccn3-c3nccs3)CC2CCO)cc1 (stereo not drawn)	Wee1 degr inh 13.3 | Wee1 stab conf inactive
Cc1cccc(OCC(O)CN2CCOCC2)c1 (stereo not drawn)	none (no result: FXIa inh, FXIIa inh, Thrombin inh, Wee1 degr inh, KLK5 inh)
Cc1ccc(NC(=O)CN(C)Cc2nc3ccccc3c(=O)[nH]2)c(Br)c1	Wee1 degr inh 11.1 | Wee1 stab conf inactive
CC(/C=C/C=C/c1ccccc1)=N/NC(=O)c1ccc2c(c1)OCCO2	Wee1 degr inh 11 | Wee1 stab conf inactive
COc1ccc(N2CCCn3c2nc2c3c(=O)n(CCc3ccccc3)c(=O)n2C)cc1	none (no result: FXIa inh, FXIIa inh, Thrombin inh, Wee1 degr inh, KLK5 inh)
CC1(C)C/C(=N\NC(=S)Nc2ccccc2F)c2cc(O)ccc2O1	none
CCC1CCCCN1C(=S)NC1CCCCC1 (stereo not drawn)	Wee1 degr inh 14 | Wee1 stab conf inactive
CCCCN(CC(O)COc1cccc(C)c1)CC(O)COc1cccc(C)c1 (stereo not drawn)	none (no result: FXIa inh, FXIIa inh, Thrombin inh, Wee1 degr inh, KLK5 inh)
Cc1ccc(-n2nnc3c(=O)n(CC(=O)N4CCOCC4)cnc32)cc1	Wee1 degr inh 12 | Wee1 stab conf inactive
COc1ccc(Cl)cc1NC(=S)N1CCCC1	none
CCOC(=O)Cc1csc(NC(=O)CCC(=O)O)n1	none
COc1cc(OC)cc(OC(=O)C2CCN(S(=O)(=O)c3ccc(OC)c(OC)c3)CC2)c1	none (no result: FXIa inh, FXIIa inh, Thrombin inh, Wee1 degr inh, KLK5 inh)
COc1ccc(/C=C/C(=O)NC(=S)NNC(=O)c2cccnc2)cc1	Wee1 degr inh 16.8 | Wee1 stab conf inactive
Cc1ccc(S(=O)(=O)CCC(=O)OCC(=O)NC(N)=O)cc1	Wee1 degr inh 14 | Wee1 stab conf inactive
Cc1cc(-c2nn(-c3ccccc3F)cc2CN(C)CC(O)CO)c(C)s1 (stereo not drawn)	Wee1 degr inh 13 (no result: KLK5 inh) | Wee1 stab conf inactive
CC(Cc1cccnc1)NC(=O)CCc1nnc(-c2ccccc2)o1 (stereo not drawn)	Wee1 degr inh 19 | Wee1 stab conf inactive
COc1ccc(-n2cnc3cc(C(=O)NCCN4CCOCC4)ccc32)cc1	none
COc1cc(/C=N/NC(=O)c2cc(-c3cccc(OC(C)C)c3)nc3ccccc23)ccc1O	none (no result: FXIa inh, FXIIa inh, Thrombin inh, Wee1 degr inh, KLK5 inh)
O=S(=O)(c1ccc(N2CCCCCC2)nc1)N1CCCC1	Wee1 degr inh 12.7 | Wee1 stab conf inactive
COc1ccc(COC(=O)CCS(=O)(=O)c2ccc(C)cc2)cc1F	none (no result: FXIa inh, FXIIa inh, Thrombin inh, Wee1 degr inh, KLK5 inh)
NS(=O)(=O)c1ccc(CCNC(=O)c2cc(-c3cccs3)nc3ccccc23)cc1	Wee1 degr inh 12 | Wee1 stab conf inactive
CCOC(=O)CSc1nc(-c2ccncc2)ccc1C#N	Wee1 degr inh 14 | Wee1 stab conf inactive
Nc1nc2ccc(C(=O)Nc3ccccc3)cc2s1	Wee1 degr inh 15.4 | Wee1 stab conf inactive
CC12CCC(=O)N1C(C(=O)OCC(=O)Nc1ccc(Cl)c(Cl)c1)CS2 (stereo not drawn)	Wee1 degr inh 20.9 | Wee1 stab conf inactive
Cc1cccc(C)c1NC(=O)NCCCN1CCN(c2ccccc2)CC1	Wee1 degr inh 11 | Wee1 stab conf inactive
CCn1c(O)c(C=Nc2ccccc2)oc1=S	Wee1 degr inh 14 | Wee1 stab conf inactive
Cc1ccc2c(c1)cc(C(=O)N[C@@H](Cc1ccccc1)C(=O)O)n2C	none (no result: FXIa inh, FXIIa inh, Thrombin inh, Wee1 degr inh, KLK5 inh)
NNC(=O)c1ccc(COc2ccc3ccccc3c2)cc1	Wee1 degr inh 15 | Wee1 stab conf inactive

Source: PubChem BioAssay (several laboratories)
